For 25 compounds, IC50, Activity and inhibition in vivo results are on record in ChEMBL document CHEMBL1806447, “Semi-synthesis and antitumor activity of 6-isomers of 5, 8-O-dimethyl acylshikonin derivatives” (Eur J Med Chem, 2011).

The structures appear in SMILES notation. pIC50: −log10 of the molar value. Bounds are passed on as bounds.

One data set concerns HCT-15. The experiment in a line: Antitumor activity against human HCT15 cells after 24 hrs by MTT assay. Format: functional, cell-based. The settings on record: HCT-15, 24 h. A digest of the protocol:
(§1)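 Seeded at 5.0 × 10⁴ cells/mL and cultured 24 h, then exposed 24 h to serial dilutions made from a DMSO solution. MTT (5 mg/mL) added for 4 h, formazan dissolved in DMSO, A570 read. IC50 taken by linear regression of concentration-response curves; mean of at least three independent experiments.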

In a further data set the test system is L929. In words: Cytotoxicity against mouse L929 cells after 24 hrs by MTT assay. The format is cell-based. The settings on record: L929, 24 h. A digest of the protocol:
as §1
Background: Tetrazolium dyes change colour on reduction, which living cells bring about.

A further data set has as its system MDA-MB-231. The experiment in a line: Antitumor activity against human MDA-MB-231 cells after 24 hrs by MTT assay. The format is functional, cell-based. Conditions: MDA-MB-231, 24 h. In short, it runs like this: as §1
Another data set has as its system CNE. The experiment in a line: Antitumor activity against human CNE cells after 24 hrs by MTT assay. Format: functional, cell-based. A digest of the protocol: as §1
Another data set relates to MCF7. In words: Antitumor activity against human MCF7 cells after 24 hrs by MTT assay. The format is functional, cell-based. Conditions: MCF7, 24 h. A digest of the protocol: as §1
Data set [1] can be described thus: Cytotoxicity against human HSF cells after 24 hrs by MTT assay. The format is cell-based. A digest of the protocol:
as §1

A further data set has as its system K562. The experiment in a line: Antitumor activity against human K562 cells after 24 hrs by MTT assay. The settings on record: K562, 24 h. The format is functional, cell-based. A digest of the protocol: as §1
The next data set has as its system Mus musculus. The experiment in a line: Toxicity in KM mouse harboring mouse S180 cells xenograft assessed as body weight change at 25 mg/kg, ip administered qd for 9 days measured on 10th day (reference value: +39.1%). The format is organism-based, CCRF S-180. More on the design: dose 25 mg/kg, route intraperitoneal. Conditions: in vivo, 216 h. A digest of the protocol: (§2)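 S-180 sarcoma cells (2 × 10⁶ in 0.2 ml saline) injected subcutaneously at the femur of male SPF KM mice, seven weeks old, 18–22 g; groups of 10. Dosing began 24 h later, i.p. once daily for 9 days, in 0.5% DMSO/1% Tween 80 diluted with saline; controls received vehicle. Body weight followed; tumors excised and weighed on day 10. Inhibition = (control − treated mean tumor weight)/control × 100%.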

Data set [2] has as its system CCRF S-180. The experiment in a line: Antitumor activity against mouse S180 cells xenografted in KM mouse assessed as decrease in tumor weight at 25 mg/kg, ip administered qd for 9 days measured on 10th day (reference value: 2.07+/- 0.42g). Conditions: route intraperitoneal. The format is functional. A digest of the protocol: as §2
For data set [3], the system named is CCRF S-180. The experiment in a line: Antitumor activity against mouse S180 cells xenografted in KM mouse assessed as tumor weight inhibition rate at 25 mg/kg, ip administered qd for 9 days measured on 10th day. Conditions: CCRF S-180, ip, 216 h, route intraperitoneal. Format: functional. In short, it runs like this:
as §2

Consider `COc1ccc(OC)c2c1C(=O)C=C([C@@H](CC=C(C)C)OC(C)=O)C2=O`, for which the pIC50 is 4.53 with HCT-15, under 4.00 with L929, 5.14 with MDA-MB-231 and 4.64 in the data set with CNE.
For the compound `COc1cc([C@@H](CC=C(C)C)OC(=O)c2ccoc2)c(OC)c2c1C(=O)C=CC2=O`, the pIC50 with MCF7 is 5.89; in data set [1], under 4.00; with MDA-MB-231 it was 6.40.
`COc1cc([C@@H](CC=C(C)C)OC(C)=O)c(OC)c2c1C(=O)C=CC2=O`: the pIC50 is 5.31 with MCF7; 4.71 with HCT-15; under 4.00 in data set [1]; 4.82 in the data set with K562; under 4.00 in the data set on L929; 5.47 with MDA-MB-231. In the data set on CNE, the pIC50 is 4.24.
Consider `CCC(=O)O[C@H](CC=C(C)C)c1cc(OC)c2c(c1OC)C(=O)C=CC2=O`, for which the results for the pIC50 (in the data set on MCF7; in data set [1]; in the data set with MDA-MB-231) were 5.21, 4.10 and 5.60, respectively.
For `CCCC(=O)O[C@H](CC=C(C)C)c1cc(OC)c2c(c1OC)C(=O)C=CC2=O`, the pIC50 in the data set with MCF7 was 5.29; in data set [1], 4.06; in the data set on MDA-MB-231, 5.37.
As to `COc1cc([C@@H](CC=C(C)C)OC(=O)C(C)C)c(OC)c2c1C(=O)C=CC2=O`, the results for the pIC50 (with MCF7; in data set [1]; with MDA-MB-231) were 5.43, 4.16 and 5.55, respectively.
As to `C/C=C/C(=O)O[C@H](CC=C(C)C)c1cc(OC)c2c(c1OC)C(=O)C=CC2=O`, the negative-log IC50 (pIC50) in the data set on MCF7 is 5.48; in [1] it was 4.13; in the data set on MDA-MB-231, 5.82.
In the same order, the values of `CCC(C)C(=O)O[C@H](CC=C(C)C)c1cc(OC)c2c(c1OC)C(=O)C=CC2=O` (stereo partly specified) are 5.35, 4.03 and 5.23.
Consider `COc1cc([C@@H](CC=C(C)C)OC(=O)c2ccccc2)c(OC)c2c1C(=O)C=CC2=O`, for which the negative logarithm of the IC50 (pIC50) in the data set on MCF7 was 5.17; in data set [1], under 4.00; with MDA-MB-231 it was 5.66.
`COc1cc([C@@H](CC=C(C)C)OC(=O)CCc2ccccc2)c(OC)c2c1C(=O)C=CC2=O`: the values for the pIC50 (with MCF7; in data set [1]; in the data set with MDA-MB-231) were 5.23, under 4.00 and 5.43, respectively.
For the compound `COc1cc([C@@H](CC=C(C)C)OC(=O)/C=C/c2ccccc2)c(OC)c2c1C(=O)C=CC2=O`, the pIC50 was 5.41 in the data set on MCF7, under 4.00 in data set [1] and 5.62 in the data set on MDA-MB-231.
In the same order, the values of `COc1cc([C@@H](CC=C(C)C)OC(=O)c2ccc([N+](=O)[O-])cc2)c(OC)c2c1C(=O)C=CC2=O` are 4.82, under 4.00 and 4.77.
Turning to `COc1ccc(C(=O)O[C@H](CC=C(C)C)c2cc(OC)c3c(c2OC)C(=O)C=CC3=O)cc1`, the negative logarithm of the IC50 (pIC50) is 5.08 with MCF7, 4.05 in data set [1] and 5.85 with MDA-MB-231.
Take `COc1ccccc1C(=O)O[C@H](CC=C(C)C)c1cc(OC)c2c(c1OC)C(=O)C=CC2=O`: the pIC50 was 4.67 in the data set with MCF7, under 4.00 in data set [1] and 5.36 in the data set on MDA-MB-231.
Taken in the same sequence, the figures for `COc1ccc(CC(=O)O[C@H](CC=C(C)C)c2cc(OC)c3c(c2OC)C(=O)C=CC3=O)cc1` were 5.26, under 4.00 and 5.64.
As for `COc1ccc(/C=C/C(=O)O[C@H](CC=C(C)C)c2cc(OC)c3c(c2OC)C(=O)C=CC3=O)cc1OC`, the results for the negative logarithm of the IC50 (pIC50) (in the data set on MCF7; in data set [1]; in the data set with MDA-MB-231) were 5.11, under 4.00 and 5.30, respectively.
As to `COc1cc([C@@H](CC=C(C)C)OC(=O)c2ccco2)c(OC)c2c1C(=O)C=CC2=O`, the pIC50 in the data set with MCF7 was 5.57; in [1], under 4.00; in the data set on MDA-MB-231, 5.89.
In the case of `COc1cc([C@@H](CC=C(C)C)OC(=O)C2CCCO2)c(OC)c2c1C(=O)C=CC2=O` (stereo partly specified), the pIC50 in the data set with MCF7 was 5.60; in the data set with HCT-15 it was 4.73; in [1], under 4.00; with K562, 4.95; with L929, under 4.00; in the data set with MDA-MB-231, 6.22. In the data set on CNE, this compound showed a pIC50 of 4.69.
Take `COc1cc([C@@H](CC=C(C)C)OC(=O)C2CCOC2)c(OC)c2c1C(=O)C=CC2=O` (stereo partly specified): the pIC50 with MCF7 is 5.96; in data set [1] it was 4.16; in the data set on MDA-MB-231, 6.70.
In the case of `COc1cc([C@@H](CC=C(C)C)OC(=O)c2cccnc2)c(OC)c2c1C(=O)C=CC2=O`, the pIC50 is 4.76 in the data set on MCF7, 4.04 in data set [1] and 5.22 in the data set with MDA-MB-231.
In the same order, the values of `COc1cc([C@@H](CC=C(C)C)OC(=O)c2ccncc2)c(OC)c2c1C(=O)C=CC2=O` are 5.20, under 4.00 and 5.92.
Taken in the same sequence, the figures for `COc1cc([C@H](O)CC=C(C)C)c(OC)c2c1C(=O)C=CC2=O` were 5.04, 4.10 and 5.39.
Consider `COc1ccc(OC)c2c1C(=O)C=C([C@@H](CC=C(C)C)OC(=O)C1CCCO1)C2=O` (stereo partly specified), for which the pIC50 was 4.90 with HCT-15, under 4.00 with L929, 5.68 in the data set with MDA-MB-231 and 4.78 in the data set with CNE.
Take `O=c1[nH]cc(F)c(=O)[nH]1` [FLUOROURACIL]: the values for the Activity with Mus musculus and in the data set with CCRF S-180 [2] were 34.7% and 1.11 g, respectively. In addition, the inhibition in vivo at 25 mg/kg in the data set with CCRF S-180 [3] was found to be 46.5%.
Take `CC(C)=CC[C@@H](O)C1=CC(=O)c2c(O)ccc(O)c2C1=O` [SHIKONIN]: the pIC50 is 5.14 in the data set on HCT-15, 5.49 in the data set on L929, 5.18 with MDA-MB-231 and 6.15 in the data set with CNE.

Usually pIC50 stands for −log10 of the IC50, conventionally taken in molar units. In general, inhibition in vivo refers to the change of the read-out against control, counted positive when it falls.
